Laboratory results as given in ChEMBL document CHEMBL1129491, “Synthesis of non-nucleoside analogs of toyocamycin, sangivamycin, and ++thiosangivamycin: influence of various 7-substituents on antiviral activity” (J Med Chem, 1996).
pIC50: −log10 of the molar value.

Tests used:
KB [1] = experiment: Cytotoxic activity tested against exponentially growing KB cells, determined by staining method; type: functional, cell-based; conditions: Homo sapiens
Procedure, shortened: (§1)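 KB cells (human oral epidermoid carcinoma) kept in MEM(H) with 10% calf serum and tested while exponentially growing. Toxicity measured by a previously described staining method. IC50 from linear regression of percent inhibition against log drug concentration; two or more experiments averaged.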

L1210 [2] = experiment: In vitro cytotoxicity against growth rate of L1210 cell at 100 micro M was evaluated.; type: functional, Mus musculus
Procedure, shortened: (§2)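 L1210 murine leukemia cells in Fischer's medium with 10% heat-inactivated horse serum (56 °C, 30 min), exposed to 100 μM compound. Cells counted at 0, 24, 48, 72 and 96 h. Growth rate taken as the slope of semilog cell number versus time, expressed as percent of untreated control.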

Human alphaherpesvirus 1 = experiment: Antiviral activity against HSV-1 replication was evaluated by ELISA; type: functional, organism-based
Procedure, shortened: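 HSV-1 strain S-148 ELISA following Prichard and Shipman. Drug concentrations applied to infected cultures; percent inhibition regressed linearly against log concentration and IC50 read from the regression line. Acyclovir as positive control. Most assays averaged over two or more experiments, but HSV-1 ELISAs were run once.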

HFF = experiment: Cytotoxicity against HFF cells, estimated by visual scoring of cells not affected by virus infection in the plaque reduction assay; type: functional, cell-based; conditions: Homo sapiens
Procedure, shortened: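 Uninfected areas of HFF monolayers in the HCMV plaque-reduction assay examined at 35-fold magnification. Drug-induced cytopathology scored 0–4 on the day plaques were stained and counted.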

Human betaherpesvirus 5 [3] = experiment: Antiviral activity against Human Cytomegalovirus (HCMV) replication in a plaque reduction assay; type: functional, organism-based
Procedure, shortened: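 Towne strain HCMV (plaque-purified P0) on HFF monolayers in MEM(E) with 10% FBS. Inoculum ca. 100 PFU per 0.2 mL; compounds dissolved in the overlay medium; plaques counted after staining. IC50 from linear regression of percent inhibition against log concentration. Ganciclovir as positive control; two or more experiments averaged.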

Human betaherpesvirus 5 [4] = experiment: Antiviral activity in Human Cytomegalovirus Viral infection was evaluated by ELISA method; type: functional, organism-based
Procedure, shortened: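 MRC-5 cells held overnight at 37 °C, then infected with Towne HCMV at moi 0.002 PFU/cell. After 1 h adsorption, up to 10 drug concentrations added in triplicate. Fixed with 95% EtOH after 6.5 days. Blocked, then mouse anti-HCMV monoclonal (1:400, 1 h) and peroxidase anti-mouse (1:1000, 2 h). Read at 450/570 nm, background subtracted; IC50 by log-linear regression.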

L1210 [5] = experiment: In vitro cytotoxicity against growth rate of L1210 cell at 100 uM was evaluated.; type: functional, Mus musculus; procedure, shortened: as §2
KB [6] = experiment: Cytotoxic activity against exponentially growing KB cells was determined by a staining method; type: functional, cell-based; conditions: Homo sapiens; procedure, shortened: as §1
L1210 [7] = experiment: Inhibitory concentration required to decrease the growth rate of L1210 cells to one-half of the control rate.; type: functional, cell-based; conditions: Mus musculus
Procedure, shortened: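 L1210 cells in Fischer's medium with 10% heat-inactivated horse serum, counted at 0, 24, 48, 72 and 96 h across selected compound concentrations. Growth rate is the semilog slope as percent of control. IC50 is the concentration that halves the growth rate; '>' values give the highest concentration tested.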

L1210 [8] = experiment: Percent control against growth rate of L1210 cell at 100 micro M was evaluated.; type: functional, Mus musculus; procedure, shortened: as §2

Row | Structure (SMILES) | pIC50 (KB [1]) | Control (L1210 [2]) | pIC50 (Human alphaherpesvirus 1) | pIC50 (HFF) | pIC50 (Human betaherpesvirus 5 [3]) | pIC50 (Human betaherpesvirus 5 [4]) | Control (L1210 [5]) | pIC50 (KB [6]) | pIC50 (L1210 [7]) | Control (L1210 [8])
1 | COCCOCn1cc(C#N)c2c(N)ncnc21 | < 4.00 | 88% | < 4.00 | < 4.00 | 4.05 |  |  |  |  | 
2 | CCOCn1cc(C(=N)S)c2c(N)ncnc21 | 4.17 | 111% | 4.40 | 4.18 | 5.57 | 5.15 |  |  |  | 
3 | COCCOCn1cc(C(N)=S)c2c(N)ncnc21 | 3.74 | 88% | 4.07 | < 4.00 | 6.00 | 5.72 |  |  |  | 
4 | N#Cc1cn(COCc2ccccc2)c2ncnc(N)c12 | < 4.00 | 83% | < 4.00 | < 4.00 | < 4.00 |  |  |  |  | 
5 | Cc1ccc(Cn2cc(C#N)c3c(N)ncnc32)cc1 | < 4.00 |  | < 4.00 | < 4.00 | < 4.00 |  | 64% |  |  | 
6 | Cc1cccc(Cn2cc(C#N)c3c(N)ncnc32)c1 |  |  | < 4.00 | < 4.00 | < 4.00 |  |  | < 4.00 |  | 
7 | Cc1ccc(Cn2cc(C(N)=O)c3c(N)ncnc32)cc1 | < 4.00 |  | < 4.00 | < 4.00 | < 4.00 |  | 2% |  | 4.70 | 
8 | CC(C)(C)c1ccc(Cn2cc(C(N)=O)c3c(N)ncnc32)cc1 | 6.05 |  | 4.30 | 4.00 | 4.55 |  |  |  |  | 
9 | COc1ccc(Cn2cc(C(=N)S)c3c(N)ncnc32)cc1 | 4.55 |  | 5.40 | 4.18 | 6.30 | 6.30 |  |  |  | 
10 | NC(=O)c1cn(COCc2ccccc2)c2ncnc(N)c12 | < 4.00 | 0% | < 4.00 | < 4.00 | < 4.00 |  |  |  | 4.15 | 
11 | COc1ccc(Cn2cc(C#N)c3c(N)ncnc32)cc1 | < 4.00 |  | < 4.00 | < 4.00 | < 4.00 |  |  |  |  | 
12 | Cc1ccccc1Cn1cc(C#N)c2c(N)ncnc21 | < 4.00 |  | < 4.00 | < 4.00 | 5.47 | 4.49 |  |  |  | 
13 | CC(C)(C)c1ccc(Cn2cc(C#N)c3c(N)ncnc32)cc1 | 5.52 |  | < 4.00 | < 4.49 | 4.49 |  |  |  |  | 
14 | NC(=O)c1cn(Cc2ccccc2)c2ncnc(N)c12 | 4.12 |  | 4.48 | < 4.49 | < 4.00 |  | 0% |  | 4.80 | 
15 | NC(=S)c1cn([C@@H]2O[C@H](CO)[C@@H](O)[C@H]2O)c2ncnc(N)c12 |  |  |  | 6.70 | 6.70 |  |  |  |  | 
16 | NC(=S)c1c[nH]c2ncnc(N)c12 | 4.60 |  | 4.46 | < 4.49 | 5.80 |  |  |  |  | 
17 | Cc1cccc(Cn2cc(C(=N)S)c3c(N)ncnc32)c1 | 4.52 |  | 4.82 | 4.18 | 6.60 |  |  |  |  | 
18 | COc1ccc(Cn2cc(C(N)=O)c3c(N)ncnc32)cc1 | 4.33 |  | 4.46 | < 4.49 | 4.89 |  |  |  |  | 
19 | CC(C)(C)c1ccc(Cn2cc(C(=N)S)c3c(N)ncnc32)cc1 | 5.15 |  | 4.82 | < 4.00 | 5.82 |  |  |  |  | 
20 | NC(=S)c1cn(Cc2ccccc2)c2ncnc(N)c12 | 4.49 |  | 5.13 | < 4.49 | 6.44 | 6.48 | 0% |  | 4.15 | 
21 | Cc1ccc(Cn2cc(C(=N)S)c3c(N)ncnc32)cc1 | 4.19 |  | 5.46 | 4.00 | 7.00 | 6.82 | 92% |  | < 5.00 | 
22 | C=CCn1cc(C(N)=O)c2c(N)ncnc21 | 4.00 |  | < 4.00 |  | < 4.00 |  | 66% |  |  | 

Row | Structure (SMILES) | pIC50 (KB [1]) | Control (L1210 [2]) | pIC50 (Human alphaherpesvirus 1) | pIC50 (HFF) | pIC50 (Human betaherpesvirus 5 [3]) | pIC50 (Human betaherpesvirus 5 [4]) | Control (L1210 [5]) | pIC50 (KB [6]) | pIC50 (L1210 [7]) | Control (L1210 [8])
23 | Cn1cc(C(N)=O)c2c(N)ncnc21 | < 4.00 |  | < 4.00 |  | < 4.00 |  | 89% |  |  | 
24 | CCCn1cc(C(=N)S)c2c(N)ncnc21 | 4.77 |  | 4.92 | 4.60 | 5.92 |  | 79% |  |  | 
25 | Cn1cc(C#N)c2c(N)ncnc21 | < 4.00 |  | < 4.00 |  | < 4.00 | < 4.00 | 87% |  |  | 
26 | NC(=S)c1cn(COC(CO)CO)c2ncnc(N)c12 | < 4.00 |  | < 4.00 | < 4.00 | 5.21 |  |  |  |  | 
27 | NC(=S)c1cn(COCCO)c2ncnc(N)c12 | 3.94 |  | 4.68 | < 4.00 | 5.06 |  |  |  |  | 
28 | N#Cc1cn(Cc2ccccc2)c2ncnc(N)c12 | < 4.00 |  | 4.05 | < 4.00 | < 4.00 |  | 60% |  |  | 
29 | CCOCn1cc(C(N)=O)c2c(N)ncnc21 | < 4.00 |  | < 4.00 | < 4.00 | < 4.00 |  |  |  |  | 91%
30 | COCCOCn1cc(C(N)=O)c2c(N)ncnc21 | < 4.00 | 92% | < 4.00 | < 4.00 | < 4.00 |  |  |  |  | 
31 | Cc1cccc(Cn2cc(C(N)=O)c3c(N)ncnc32)c1 | < 4.00 |  | < 4.00 | < 4.00 | < 4.00 |  |  |  |  | 
32 | NC(=S)c1cn(COCc2ccccc2)c2ncnc(N)c12 | < 4.00 | 52% | 5.00 | < 4.00 | 5.59 | 5.74 |  |  | 4.00 | 
33 | Cc1ccccc1Cn1cc(C(N)=O)c2c(N)ncnc21 | < 4.00 |  | < 4.00 | < 4.00 | 4.82 |  |  |  |  | 
34 | CCOCn1cc(C#N)c2c(N)ncnc21 | < 4.00 | 76% | < 4.00 | < 4.00 | < 4.00 |  |  |  |  | 
35 | Cc1ccccc1Cn1cc(C(=N)S)c2c(N)ncnc21 | < 4.77 |  | 6.05 | 4.18 | 7.00 |  |  |  |  | 
36 | CCCn1cc(C(N)=O)c2c(N)ncnc21 | 4.00 |  | < 4.00 |  | < 4.00 | < 4.00 | 0% |  | 4.14 | 
37 | C=CCn1cc(C(N)=S)c2c(N)ncnc21 | 4.72 |  | 5.35 |  | 5.68 |  | 0% |  | 4.42 | 
38 | CCCn1cc(C#N)c2c(N)ncnc21 | < 4.00 |  | < 4.00 | < 4.00 | 4.44 |  | 74% |  |  | 
39 | Cn1cc(C(=N)S)c2c(N)ncnc21 | 4.82 |  | 5.55 |  | 5.92 |  | 0% |  | 4.42 | 
40 | C=CCn1cc(C#N)c2c(N)ncnc21 | < 4.00 |  | < 4.00 |  | < 4.00 |  | 75% |  |  | 
41 | NC(=O)c1cn([C@@H]2O[C@H](CO)[C@@H](O)[C@H]2O)c2ncnc(N)c12 [SANGIVAMYCIN] | 7.10 |  |  | > 8.00 |  |  |  |  |  | 
42 | N#Cc1c[nH]c2ncnc(N)c12 [TOYOCAMYCIN AGLYCONE] | 4.74 |  | < 4.00 | 5.00 | 5.41 |  |  |  |  | 
43 | N#Cc1cn([C@@H]2O[C@H](CO)[C@@H](O)[C@H]2O)c2ncnc(N)c12 [TOYOCAMYCIN] | 7.52 |  |  | > 8.00 |  |  |  |  |  | 
